Converted amounts (≈) assume the structure as drawn. Like-named read-outs stand apart in the source and are kept apart here. Blank lines part the entries; values can stand above or below the compound they belong to.
Key:
human fumarate hydratase [1] = molecular target: T1, human fumarate hydratase (Homo sapiens, UniProt P07954); assay: fluorescence-based FH assay coupled to MDH/diaphorase/resazurin; assay type: biochemical; details: for activity in FH assay (in words): human FH assay with fumarate; for Emax: read-out: Efficacy
T1 sequence (P07954 45-510): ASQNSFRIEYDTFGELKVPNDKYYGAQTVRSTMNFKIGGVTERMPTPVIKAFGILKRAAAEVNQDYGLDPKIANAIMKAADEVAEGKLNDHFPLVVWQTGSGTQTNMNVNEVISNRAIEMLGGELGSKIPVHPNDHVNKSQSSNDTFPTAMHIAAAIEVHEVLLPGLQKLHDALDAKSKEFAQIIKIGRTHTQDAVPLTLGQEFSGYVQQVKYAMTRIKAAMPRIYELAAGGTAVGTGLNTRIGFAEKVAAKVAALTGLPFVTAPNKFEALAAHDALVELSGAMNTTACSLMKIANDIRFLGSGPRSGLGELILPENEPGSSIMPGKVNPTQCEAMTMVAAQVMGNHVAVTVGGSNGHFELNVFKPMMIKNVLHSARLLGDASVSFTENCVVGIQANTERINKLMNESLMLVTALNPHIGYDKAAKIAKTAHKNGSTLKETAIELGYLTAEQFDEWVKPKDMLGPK

[2] = rat microsomal stability assay; assay type: in vitro ADME; details: liver microsomes
[3] = parallel artificial membrane permeability assay; assay type: in vitro ADME
[4] = aqueous kinetic solubility assay; assay type: physicochemical; details: aqueous medium, kinetic from dmso stock
[5] = molecular target: T2, L-malate dehydrogenase from pig heart (Sus scrofa, UniProt P00346); assay: malate dehydrogenase; assay type: biochemical; details: read-out: Km value for MDH enzyme; 10 IU/ml MDH, 5 min, room temperature
T2 sequence (P00346 25-338): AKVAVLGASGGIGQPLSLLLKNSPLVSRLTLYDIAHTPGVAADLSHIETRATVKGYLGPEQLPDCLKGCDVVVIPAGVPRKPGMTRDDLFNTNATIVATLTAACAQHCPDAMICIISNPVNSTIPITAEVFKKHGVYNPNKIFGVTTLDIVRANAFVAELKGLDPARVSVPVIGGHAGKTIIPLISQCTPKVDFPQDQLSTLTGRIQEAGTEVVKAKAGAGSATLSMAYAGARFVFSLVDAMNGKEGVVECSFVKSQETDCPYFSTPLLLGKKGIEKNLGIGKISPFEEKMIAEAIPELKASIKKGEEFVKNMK

human fumarate hydratase [6] = molecular target: T1, human fumarate hydratase; assay: microscale thermophoresis; assay type: binding
Outline: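 Recombinant C-terminally His-tagged human FH (200 nM) was labelled with RED-tris-NTA dye (100 nM) in PBS-T pH 7.4, mixed 1:1 for 30 min at RT, and spun 15,000 x g. Compound: 16-point 1:2 DMSO series from 10 mM, diluted 20-fold in PBS-T, mixed 1:1 with protein (50 nM FH), 2–3 min RT. Settings: LED 40%, MST 40%/60%, laser 30 s on. Kd taken from cold/hot regions.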

human fumarate hydratase [7] = molecular target: T1, human fumarate hydratase; assay: FH assay without fumarate; assay type: biochemical; details: no fumarate added
malate dehydrogenase = molecular target: T3, malate dehydrogenase (Sus scrofa, UniProt P00346); assay: MDH assay without malate; assay type: biochemical, pig; details: no malate added
T3 sequence (P00346 25-338): T2 sequence (P00346 25-338)

Amplex red REDOX assay = assay: Amplex red REDOX assay
Outline: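 Test compound (20 nL) was pinned into HBSS (1.26 mM CaCl2, 0.49 mM MgCl2, 1 g/L D-glucose), and background fluorescence was read (ex/em 525/598 nm). An equal volume of 2X Amplex Red mix (100 µM Amplex Red, 200 µM DTT, 2 U/mL HRP in HBSS) was added. After 15 min at room temperature the plate was re-read; ΔRFU = 15 min − 0 min. DMSO was the negative control; walrycin B and […] were positive controls.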

SMILES: O=C([O-])C(O)C(O)C(=O)[O-].[K+].[Na+] (centres unmarked) [Potassium sodium tartrate, reference compound]
- activity in FH assay (in words) (human fumarate hydratase [1]): increased activity

- AC50 (human fumarate hydratase [1]): 25.1 µM
- Emax (human fumarate hydratase [1]): 70%
SMILES: Cn1c(=O)c2c(-c3ccccc3Br)n(CCc3ccccc3)cc2n(C)c1=O [NCGC00117727, 5-(2-bromophenyl)-1,3-dimethyl-6-phenethyl-1,6-dihydro-2H-pyrrolo[3,4-d]pyrimidine-2,4(3H)-dione]

- AC50 (human fumarate hydratase [1]): 7.93 µM
- Emax (human fumarate hydratase [1]): 60.1%
- half-life [2]: 6.39 min
- PAMPA permeability pH 5 [3]: 945.87 1×10–6 cm/s
- PAMPA Permeability pH 7.4 [3]: Not conclusive
- solubility [4]: < 1 µg/mL
SMILES: CCCCCn1cc2c(c1-c1ccc(Br)cc1)c(=O)n(C)c(=O)n2C [NCGC00117671, 5-(4-bromophenyl)-1,3-dimethyl-6-pentyl-1,6-dihydro-2H-pyrrolo[3,4-d]pyrimidine-2,4(3H)-dione]

- Km [5]: 225 ± 30 µM
SMILES: O=C(O)CC(O)C(=O)O (centres unmarked) [malate]

- AC50 (human fumarate hydratase [1]): 8.89 µM
- Emax (human fumarate hydratase [1]): 79.4%
- Kd (human fumarate hydratase [6]): 18.3 µM
- half-life [2]: 1.11 min
- PAMPA permeability pH 5 [3]: 762.26 1×10–6 cm/s
- PAMPA Permeability pH 7.4 [3]: 1,224.00 1×10–6 cm/s
- PAMPA permeability at pH 7.4 (in words) [3]: high permeability
- solubility [4]: 2.15 µg/mL (≈ 5.46 µM)
SMILES: Cn1c(=O)c2c(-c3ccc(Cl)cc3)n(CCc3ccccc3)cc2n(C)c1=O [NCGC00102736, 5-(4-chlorophenyl)-1,3-dimethyl-6-phenethyl-1,6-dihydro-2H-pyrrolo[3,4-d]pyrimidine-2,4(3H)-dione]

- AC50 (human fumarate hydratase [1]): 31.5 µM
- Emax (human fumarate hydratase [1]): 79.5%
SMILES: COc1ccc(CCn2cc3c(c2-c2ccc(Br)cc2)c(=O)n(C)c(=O)n3C)cc1OC [NCGC00117695, 5-(4-bromophenyl)-6-(3,4-dimethoxyphenethyl)-1,3-dimethyl-1,6-dihydro-2H-pyrrolo[3,4-d]pyrimidine-2,4(3H)-dione]

- AC50 (human fumarate hydratase [1]): 5.61 µM
- Emax (human fumarate hydratase [1]): 35%
SMILES: CCCCCn1cc2c(c1-c1ccc(Cl)cc1)c(=O)n(C)c(=O)n2C [NCGC00115666, 5-(4-chlorophenyl)-1,3-dimethyl-6-pentyl-1,6-dihydro-2H-pyrrolo[3,4-d]pyrimidine-2,4(3H)-dione]

- activity in FH assay (in words) (human fumarate hydratase [1]): inactive
SMILES: Cn1c(=O)c2c(-c3ccccc3)n(CCCO)cc2n(C)c1=O [NCGC00141286]

- AC50 (human fumarate hydratase [1]): 28.1 µM
- Emax (human fumarate hydratase [1]): 78.1%
SMILES: Cn1c(=O)c2c(-c3ccccc3Br)n(Cc3ccccc3)cc2n(C)c1=O [NCGC00117701, 6-benzyl-5-(2-bromophenyl)-1,3-dimethyl-1,6-dihydro-2H-pyrrolo[3,4-d]pyrimidine-2,4(3H)-dione]

- AC50 (human fumarate hydratase [1]): 15.8 µM
- Emax (human fumarate hydratase [1]): 45.5%
SMILES: Cn1c(=O)c2c(-c3ccccc3Cl)n(Cc3ccc(Cl)cc3)cc2n(C)c1=O [NCGC00115668, 6-(4-chlorobenzyl)-5-(2-chlorophenyl)-1,3-dimethyl-1,6-dihydro-2H-pyrrolo[3,4-d]pyrimidine-2,4(3H)-dione]

SMILES: O=C(O)C(O)C(O)C(=O)O (centres unmarked) [tartrate]
- signal in FH assay in the absence of fumarate (in words) (human fumarate hydratase [7]): can drive both enzymes
- signal in MDH assay in the absence of malate (in words) (malate dehydrogenase): can drive both enzymes

SMILES: O=C1C(Cl)=C(Cl)C(=O)C(Cl)=C1Cl [Chloranil]
- redox activity in amplex red assay (in words) (Amplex red REDOX assay): strong REDOX activity

- AC50 (human fumarate hydratase [1]): 17.7 µM
- Emax (human fumarate hydratase [1]): 52%
SMILES: Cn1c(=O)c2c(-c3ccc(Cl)cc3)n(Cc3ccc(Cl)cc3)cc2n(C)c1=O [NCGC00115664, 6-(4-chlorobenzyl)-5-(4-chlorophenyl)-1,3-dimethyl-1,6-dihydro-2H-pyrrolo[3,4-d]pyrimidine-2,4(3H)-dione]

- Km (human fumarate hydratase [1]; read-out: Km value for FH enzyme, 10 nM FH, 15 min, room temperature): 41 ± 1.1 µM
SMILES: O=C(O)/C=C/C(=O)O [fumarate, reference compound]

- AC50 (human fumarate hydratase [1]): 9.98 µM
- Emax (human fumarate hydratase [1]): 79%
- Kd (human fumarate hydratase [6]): 23.3 µM
- half-life [2]: 7.68 min
- PAMPA permeability pH 5 [3]: 1,194 1×10–6 cm/s
- PAMPA Permeability pH 7.4 [3]: 1,507 1×10–6 cm/s
- PAMPA permeability at pH 7.4 (in words) [3]: high permeability
- solubility [4]: < 1 µg/mL
SMILES: CCCCn1cc2c(c1-c1ccc(Br)cc1)c(=O)n(C)c(=O)n2C [NCGC00117675, 5-(4-bromophenyl)-6-butyl-1,3-dimethyl-1,6-dihydro-2H-pyrrolo[3,4-d]pyrimidine-2,4(3H)-dione]

- AC50 (human fumarate hydratase [1]): 25.1 µM
- Emax (human fumarate hydratase [1]): 60.5%
SMILES: CCCCn1cc2c(c1-c1ccc(Cl)cc1)c(=O)n(C)c(=O)n2C [NCGC00115662, 6-butyl-5-(4-chlorophenyl)-1,3-dimethyl-1,6-dihydro-2H-pyrrolo[3,4-d]pyrimidine-2,4(3H)-dione]

- AC50 (human fumarate hydratase [1]): 31.5 µM
- Emax (human fumarate hydratase [1]): 49.7%
SMILES: CCCCCn1cc2c(c1-c1ccccc1Br)c(=O)n(C)c(=O)n2C [NCGC00117699, 5-(2-bromophenyl)-1,3-dimethyl-6-pentyl-1,6-dihydro-2H-pyrrolo[3,4-d]pyrimidine-2,4(3H)-dione]

- AC50 (human fumarate hydratase [1]): 7.06 µM
- Emax (human fumarate hydratase [1]): 63.7%
- half-life [2]: 1.23 min
- PAMPA permeability pH 5 [3]: 590 1×10–6 cm/s
- PAMPA Permeability pH 7.4 [3]: Not conclusive
- solubility [4]: 14.7 µg/mL (≈ 33.5 µM)
SMILES: Cn1c(=O)c2c(-c3ccc(Br)cc3)n(CCc3ccccc3)cc2n(C)c1=O [NCGC00117693, 5-(4-bromophenyl)-1,3-dimethyl-6-phenethyl-1,6-dihydro-2H-pyrrolo[3,4-d]pyrimidine-2,4(3H)-dione]

SMILES: Cn1nc(-c2ccc(C(F)(F)F)cc2)nc2c(=O)n(C)c(=O)nc1-2 [Walrycin B]
- redox activity in amplex red assay (in words) (Amplex red REDOX assay): weak
- redox activity in amplex red assay (in words) (Amplex red REDOX assay; listed as walrycin B): weak REDOX activity

From PMC7340117 (SLAS discovery : advancing life sciences R & D, 2019)
